ChEMBL document CHEMBL1799919, “Design, synthesis, biological evaluation, and structure-activity relationships of substituted phenyl 4-(2-oxoimidazolidin-1-yl)benzenesulfonates as new tubulin inhibitors mimicking combretastatin A-4” (J Med Chem, 2011)
Calls of active or inactive are those of the source. No cut-off for these calls is given here.

Key:
DU-145 = experiment: Antiproliferative activity against human DU145 cells after 48 hrs by sulforhodamine B assay; assay type: functional, cell-based; conditions: DU-145, 48 h
MDA-MB-231 [1] = experiment: Antiproliferative activity against human MDA-MB-231 cells after 48 hrs by sulforhodamine B assay; assay type: functional, cell-based; conditions: MDA-MB-231, 48 h
MDA-MB-231 [2] = experiment: Displacement of N,N'-ethylenebis(iodoacetamide) from colchicine-binding site of beta-tubulin in human MDA-MB-231 cells at 1000 times IC50 preincubated for after 2 hrs before N,N'-ethylenebis(iodoacetamide) addition measured after 1.5 hrs by chemiluminescence assay; assay type: cell-based
In short: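 EBI (100 μM final) added for 1.5 h at 37 °C; controls received 0.5% DMSO. Lysates (20 μg protein) run on 10% SDS-PAGE and blotted with anti-β-tubulin (TUB 2.1). β-tubulin–EBI adduct band detected by ECL.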

[3] = Antiproliferative activity against mouse B16F0 cells after 48 hrs by sulforhodamine B assay; assay type: functional, cell-based; conditions: B16F0, 48 h
CCRF-CEM = experiment: Antiproliferative activity against human CEM cells after 48 hrs by sulforhodamine B assay; assay type: functional, cell-based
CEM-VLB = experiment: Resistant ratio of IC50 for multidrug-resistant human CEM-VLB cells to IC50 for human CEM cells; assay type: functional
In short: (§1)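 Ratio of the IC50 in the resistant line (CEM-VLB, CHO-TAX 5-6 or CHO-VV 3-2) to the IC50 in its parental line (CEM or CHO).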

K562 = experiment: Antiproliferative activity against human K562 cells after 48 hrs by sulforhodamine B assay; assay type: functional, cell-based; conditions: K562, 48 h
M21 [4] = experiment: Disruption of cytoskeleton microtubule structure of human M21 cells at 5 times IC50 after 16 hrs by indirect immunofluorescence assay; assay type: functional, cell-based
In short: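 Fixed in 3.7% formaldehyde, permeabilized with saponin, and stained with anti-β-tubulin (TUB 2.1), Alexa-488 secondary and DAPI. Microtubule structure scored by fluorescence microscopy.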

[5] = Antiproliferative activity against multidrug-resistant human CEM/VLB cells after 48 hrs by sulforhodamine B assay; assay type: functional
SK-OV-3 = experiment: Antiproliferative activity against human SKOV3 cells after 48 hrs by sulforhodamine B assay; assay type: functional, cell-based; conditions: SK-OV-3, 48 h
M21 [6] = experiment: Cell cycle arrest in human M21 cells assessed as accumulation at G2/M phase at 5 times IC50 after 24 hrs using propidium iodide staining by flow cytometric analysis (reference value: 9%); assay type: functional
HT-29 = experiment: Antiproliferative activity against human HT-29 cells after 48 hrs by sulforhodamine B assay; assay type: functional, cell-based; conditions: HT-29, 48 h
HT-1080 [7] = experiment: Antiproliferative activity against human HT1080 cells after 48 hrs by sulforhodamine B assay; assay type: functional, cell-based; conditions: HT-1080, 48 h
CHO-TAX 5-6 [8] = experiment: Antiproliferative activity against paclitaxel-resistant CHO-TAX 5-6 cells after 48 hrs by sulforhodamine B assay; assay type: functional, cell-based; conditions: Cricetulus griseus, CHO-TAX 5-6, 48 h
M21 [9] = experiment: Cell cycle arrest in human M21 cells assessed as accumulation at G0/G1 phase at 5 times IC50 after 24 hrs using propidium iodide staining by flow cytometric analysis (reference value: 61%); assay type: functional
[10] = Antiproliferative activity against mouse P388D1 cells after 48 hrs by sulforhodamine B assay; assay type: functional, cell-based; conditions: P388D1, 48 h
CHO-VV 3-2 = experiment: Antiproliferative activity against colchicine- and vinblastine-resistant CHO-VV 3-2 cells after 48 hrs by sulforhodamine B assay; conditions: Cricetulus griseus, CHO-VV 3-2, 48 h
CHO = experiment: Antiproliferative activity against CHO cells after 48 hrs by sulforhodamine B assay; assay type: functional, cell-based; conditions: Cricetulus griseus
M21 [11] = experiment: Cell cycle arrest in human M21 cells assessed as accumulation at S phase at 5 times IC50 after 24 hrs using propidium iodide staining by flow cytometric analysis (reference value: 30%); assay type: functional
CHO-TAX 5-6 [12] = experiment: Resistant ratio of IC50 for paclitaxel-resistant CHO-TAX 5-6 cells to IC50 for CHO cells; assay type: functional, Cricetulus griseus; in short: as §1
[13] = Toxicity against fertilized chicken embryo assessed as mortality at 3 ug per egg, iv by CAM assay; assay type: organism-based, Gallus gallus; conditions: in vivo, read-out: Activity
In short: (§2)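 Fertilized chicken eggs incubated 10 days with automatic turning, then static. HT-1080 cells (3.5 × 10^5 cells/egg) grafted onto exposed CAM. On day 11, drug in DMSO diluted into cremophor/ethanol/PBS (6.25/6.25/87.5 v/v) excipient, DMSO below 0.5%, 100 μL injected iv into 10-12 eggs. Eggs incubated to day 17, dead embryos counted. Untreated eggs used for normalization. Two independent experiments, at least 10 eggs each.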

MCF7 = experiment: Antiproliferative activity against human MCF7 cells after 48 hrs by sulforhodamine B assay; assay type: functional, cell-based; conditions: MCF7, 48 h
M21 [14] = experiment: Antiproliferative activity against human M21 cells after 48 hrs by sulforhodamine B assay; assay type: functional, cell-based; conditions: M21, 48 h
L1210 = experiment: Antiproliferative activity against mouse L1210 cells after 48 hrs by sulforhodamine B assay; assay type: functional, cell-based; conditions: L1210, 48 h
HT-1080 [15] = experiment: Antivasculogenic activity against human HT1080 cells xenografted in chicken chorioallantoic membrane assessed as inhibition of tumor growth at 3 ug per egg, iv measured on day 14 by CAM assay; assay type: functional
[16] = Toxicity against fertilized chicken embryo assessed as mortality at 10 ug per egg, iv by CAM assay; assay type: organism-based, Gallus gallus; conditions: in vivo; in short: as §2
HT-1080 [17] = experiment: Antivasculogenic activity against human HT1080 cells xenografted in chicken chorioallantoic membrane assessed as inhibition of tumor growth at 10 ug per egg, iv measured on day 14 by CAM assay; assay type: functional; set-up: scale not given: the % may be the effect or the level left
HT-1080 [18] = experiment: Antivasculogenic activity against human HT1080 cells xenografted in chicken chorioallantoic membrane assessed as inhibition of tumor growth at 1 ug per egg, iv measured on day 14 by CAM assay; assay type: functional; set-up: scale not given: the % may be the effect or the level left
[19] = Toxicity against fertilized chicken embryo assessed as mortality at 1 ug per egg, iv by CAM assay; assay type: organism-based, Gallus gallus; conditions: in vivo, read-out: Activity; in short: as §2

Compound | IC50 (DU-145) | IC50 (MDA-MB-231 [1]) | inhibition (MDA-MB-231 [2]) | IC50 [3] | IC50 (CCRF-CEM) | Ratio IC50 (CEM-VLB) | IC50 (K562) | Activity (M21 [4]) | IC50 [5] | IC50 (SK-OV-3) | Activity (M21 [6]) | IC50 (HT-29) | IC50 (HT-1080 [7]) | IC50 (CHO-TAX 5-6 [8]) | Activity (M21 [9]) | IC50 [10] | IC50 (CHO-VV 3-2) | IC50 (CHO) | Activity (M21 [11]) | Ratio IC50 (CHO-TAX 5-6 [12]) | further results
O=C1NCCN1c1ccc(S(=O)(=O)Oc2ccc(F)cc2)cc1 | 0.55 µM | 0.36 µM | Active | 0.25 µM | 0.2 µM | 1.4 | 0.18 µM | Active | 0.27 µM | 0.21 µM | 28% | 0.12 µM | 0.19 µM | 0.086 µM | 51% | 0.24 µM | 0.26 µM | 0.23 µM | 21% | 0.37 | mortality [13]: 29%; IC50 (MCF7): 0.17 µM; IC50 (M21 [14]): 0.089 µM; IC50 (L1210): 0.14 µM; Activity (HT-1080 [15]): inactive
O=C1NCCN1c1ccc(S(=O)(=O)Oc2cccc(Cl)c2)cc1 | 0.058 µM | 0.045 µM | Active | 0.046 µM | 0.017 µM | 1.2 | 0.016 µM | Active | 0.02 µM | 0.022 µM | 79% | 0.015 µM | 0.019 µM | 0.0093 µM | 2% | 0.019 µM | 0.02 µM | 0.018 µM | 19% | 0.52 | mortality [13]: 0%; IC50 (MCF7): 0.013 µM; IC50 (M21 [14]): 0.0092 µM; IC50 (L1210): 0.017 µM; Activity (HT-1080 [15]): 46%
COc1ccc(OS(=O)(=O)c2ccc(N3CCNC3=O)cc2)cc1 | 0.65 µM | 0.76 µM | Active | 0.51 µM | 0.25 µM | 1.3 | 0.24 µM | Active | 0.32 µM | 0.32 µM | 95% | 0.13 µM | 0.24 µM | 0.2 µM | 0% | 0.26 µM | 0.25 µM | 0.24 µM | 5% | 0.83 | Activity [16]: Active; IC50 (MCF7): 0.16 µM; IC50 (M21 [14]): 0.098 µM; IC50 (L1210): 0.25 µM; Activity (HT-1080 [17]): 13%
COc1cc(OS(=O)(=O)c2ccc(N3CCNC3=O)cc2)cc(OC)c1OC | 0.0085 µM | 0.0094 µM | Active | 0.0092 µM | 0.0071 µM | 1.3 | 0.0025 µM | Active | 0.0095 µM | 0.0061 µM | 98% | 0.004 µM | 0.0059 µM | 0.003 µM | 1% | 0.0027 µM | 0.0082 µM | 0.0074 µM | 1% | 0.41 | Activity (HT-1080 [18]): 39%; IC50 (MCF7): 0.005 µM; IC50 (M21 [14]): 0.004 µM; IC50 (L1210): 0.0054 µM; mortality [19]: 8%
O=C1NCCN1c1ccc(S(=O)(=O)Oc2cc(Cl)cc(Cl)c2)cc1 | 0.066 µM | 0.026 µM | Active | 0.041 µM | 0.016 µM | 1.2 | 0.0072 µM | Active | 0.019 µM | 0.016 µM | 79% | 0.01 µM | 0.018 µM | 0.0061 µM | 1% | 0.0074 µM | 0.02 µM | 0.017 µM | 20% | 0.36 | mortality [13]: 29%; IC50 (MCF7): 0.018 µM; IC50 (M21 [14]): 0.0082 µM; IC50 (L1210): 0.0096 µM; Activity (HT-1080 [15]): inactive
